Assay results published in PMC3327328 (Molecular Biology of the Cell, 2012).
Like-named read-outs stand apart in the source and are kept apart here. Square brackets hold non-standard residues; d marks the D form. Ends that are not written are not given here. Peptide text beside a SMILES is read from it. pT = C[C@@H](OP(=O)(O)O)[C@H](N)C(=O)O

Columns and labels:
[1] = target: human Survivin H80R (Homo sapiens, UniProt O15392, H80R); experiment: ITC binding of histone H3 peptides to human Survivin H80R; conditions: pH 6.8, 25°C, HEPES:citric acid:Ches, 10 mM β-mercaptoethanol, single-site model, n/b = no binding
In short: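 Mutant human Survivin from bacteria, Ni2+-resin purified, octahistidine tag removed by thrombin, then Superdex200. ITC at pH 6.8 in citric acid–Ches–HEPES buffer, 25°C. 1.2 mM histone H3 tail peptide titrated into 0.1 mM protein over sixteen injections 180 s apart. Kd from a single-site fit with stoichiometry, ΔH and Ka variable, using a baseline offset for dilution heats.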

[2] = target: X. laevis class B Survivin (xl wt, xSurvivin-B) (Xenopus laevis, UniProt Q8JGN5); experiment: ITC binding of histone H3 peptides to Xenopus Survivin class B wild type; conditions: pH 8.2, 25°C, HEPES:citric acid:Ches, 10 mM β-mercaptoethanol, single-site model, n/b = no binding
[3] = target: human Survivin H80A (human) (UniProt O15392); experiment: ITC
[4] = target: human Survivin K62A (human) (UniProt O15392); experiment: ITC
[5] = target: human Survivin (hs wt, class A) (Homo sapiens, UniProt O15392); experiment: ITC binding of histone H3 peptides to human Survivin wild type
[6] = target: human Survivin K62A (Homo sapiens, UniProt O15392, K62A); experiment: ITC binding of histone H3 peptides to human Survivin K62A
In short: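 ITC at pH 7.8 with recombinant human Survivin K62A (bacterially expressed, His tag thrombin-cleaved, gel-filtered) binding H3T3ph(1-4) and unmodified H3(1-4) peptides. Syringe peptide 1.2 mM, cell protein 0.1 mM, sixteen injections 180 s apart. Kd from a single-binding-site model with stoichiometry, ΔH and Ka variable. Baseline offset corrects for heats of dilution.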

[7] = target: human Survivin wild type (human) (UniProt O15392); experiment: ITC
[8] = target: T1, human Survivin wild type (human, UniProt O15392 1-142); experiment: ITC
[9] = target: T2, Xenopus laevis class B Survivin R89H (X. laevis, UniProt Q8JGN5 1-160, R89H); experiment: ITC
[10] = target: T1, human Survivin wild type; experiment: ITC; remark: listed apart in the source
[11] = target: T1, human Survivin wild type; experiment: ITC; remark: listed apart in the source
[12] = target: T1, human Survivin wild type; experiment: ITC; remark: listed apart in the source
[13] = target: T1, human Survivin wild type; experiment: ITC; remark: listed apart in the source
[14] = target: T1, human Survivin wild type; experiment: ITC; remark: listed apart in the source
[15] = target: T1, human Survivin wild type; experiment: ITC; remark: listed apart in the source
[16] = target: T2, Xenopus laevis class B Survivin R89H; experiment: ITC; remark: listed apart in the source
[17] = target: human Survivin K62A (human, UniProt O15392 1-142, K62A); experiment: crystal structure
human Survivin K62A (human, UniProt O15392 1-142, K62A), sequence (O15392 whole entry K62A): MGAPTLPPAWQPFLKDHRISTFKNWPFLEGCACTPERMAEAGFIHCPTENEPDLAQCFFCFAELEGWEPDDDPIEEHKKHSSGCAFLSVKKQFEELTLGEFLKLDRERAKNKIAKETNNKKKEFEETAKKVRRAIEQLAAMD

human Survivin K62A (human), sequence (O15392 whole entry K62A): as above
T2 sequence (Q8JGN5 whole entry R89H): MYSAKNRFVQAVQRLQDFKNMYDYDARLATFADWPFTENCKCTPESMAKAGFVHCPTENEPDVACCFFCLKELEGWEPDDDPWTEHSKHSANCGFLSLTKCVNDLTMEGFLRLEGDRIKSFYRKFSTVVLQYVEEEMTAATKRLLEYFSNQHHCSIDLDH
human Survivin H80A (human), sequence (O15392 whole entry H80A): as the sequence (O15392 whole entry K62A) above, with A62K, H80A counted along it
T1 sequence (O15392 whole entry): as the sequence (O15392 whole entry K62A) above, with A62K counted along it
human Survivin wild type (human), sequence (O15392 whole entry): as the sequence (O15392 whole entry K62A) above, with A62K counted along it
human Survivin K62A (Homo sapiens, UniProt O15392, K62A), sequence (O15392 whole entry K62A): as the sequence (O15392 whole entry K62A) above
human Survivin H80R, sequence (O15392 whole entry H80R): as the sequence (O15392 whole entry K62A) above, with A62K, H80R counted along it
X. laevis class B Survivin (xl wt, xSurvivin-B), sequence (Q8JGN5 whole entry): as the sequence (Q8JGN5 whole entry R89H) above, with H89R counted along it
human Survivin (hs wt, class A), sequence (O15392 whole entry): as the sequence (O15392 whole entry K62A) above, with A62K counted along it

For `C[C@H](N)C(=O)N[C@@H](CCCNC(=N)N)C(=O)N[C@H](C(=O)N[C@@H](CCCCN)C(=O)N[C@@H](CCC(N)=O)C(=O)N[C@H](C(=O)N[C@@H](C)C(=O)N[C@@H](CCCNC(=N)N)C(=O)N[C@@H](CCCCN)C(=O)N[C@@H](CO)C(=O)N[C@H](C(=O)NCC(=O)O)[C@@H](C)O)[C@@H](C)O)[C@@H](C)O` [H3T3(1-12)], the “Kd (dissociation constant)” value [1] was “n/b” and the “Kd (dissociation constant)” value [2] was “n/b”.

“histone H3 N-terminal peptide ARTK, unmodified” gave a Kd [3] of 236 µM, a dH [3] of -3.3 kcal/mol and a stoichiometry N [3] of 0.99. For the same molecule, the Kd [4] was 31.3 µM, the dH [4] was -4.61 kcal/mol and the stoichiometry N [4] was 1.22.

For `C[C@H](N)C(=O)N[C@@H](CCCNC(=N)N)C(=O)N[C@H](C(=O)N[C@@H](CCCCN)C(=O)O)[C@@H](C)O` [H3T3(1-4)] (H-ARTK-OH), the Kd [5] was 60.6 ± 4 µM and the Kd [6] was 31.3 ± 2 µM.

AR[pT]K [histone H3 N-terminal peptide ARTphK, phosphorylated on T3] showed a Kd [7] of 61.7 µM, a dH [7] of -2.12 kcal/mol and a stoichiometry N [7] of 1.05.

For ARTK [histone H3 N-terminal peptide ARTK, unmodified], the Kd [7] was 60.6 µM, the dH [7] was -3.16 kcal/mol and the stoichiometry N [7] was 1.27.

For AR[pT]KQTARKSTG [histone H3 N-terminal peptide ARTphKQTARKSTG, phosphorylated on T3], the dH [8] was -5.64 ± 0.02 kcal/mol, the “stoichiometry N” value [8] was 1.13 ± 0.001 and the dH [9] was -4.57 ± 0.04 kcal/mol. The “stoichiometry N” value [9] was 1.09 ± 0.004, the dH [10] was -4.88 ± 0.03 kcal/mol and the “stoichiometry N” value [10] was 1.03 ± 0.002. The dH [11] was -4.65 ± 0.05 kcal/mol, the “stoichiometry N” value [11] was 1.12 ± 0.01 and the dH [12] was -4.72 ± 0.06 kcal/mol. The “stoichiometry N” value [12] was 1.2 ± 0.01, the dH [13] was -4.13 ± 0.22 kcal/mol and the “stoichiometry N” value [13] was 1.23 ± 0.02. The dH [14] was -6.85 ± 0.02 kcal/mol, the “stoichiometry N” value [14] was 1.01 ± 0.002 and the dH [15] was -0.67 ± 0.05 kcal/mol. For the same molecule, the “stoichiometry N” value [15] was 1.35 ± 0.06, the dH [16] was -0.87 ± 0.015 kcal/mol and the “stoichiometry N” value [16] was 1.04 ± 0.01.

For ARTKQTARKSTG [histone H3 N-terminal peptide ARTKQTARKSTG, unmodified], the binding result [17] was “binds”, the Kd [8] was 11.8 ± 1 µM and the dH [8] was -2.49 ± 0.06 kcal/mol. For the same molecule, the “stoichiometry N” value [8] was 1.26 ± 0.01, the Kd [9] was 5.21 ± 0.39 µM and the dH [9] was -2.69 ± 0.04 kcal/mol. For the same molecule, the “stoichiometry N” value [9] was 1.15 ± 0.01, the Kd [10] was 9.67 ± 0.31 µM and the dH [10] was -2.79 ± 0.02 kcal/mol. The “stoichiometry N” value [10] was 1.29 ± 0.01, the Kd [11] was 13.3 ± 0.7 µM and the dH [11] was -3.21 ± 0.05 kcal/mol. The “stoichiometry N” value [11] was 1.36 ± 0.01, the Kd [12] was 17.1 ± 0.8 µM and the dH [12] was -3.32 ± 0.05 kcal/mol. For the same molecule, the “stoichiometry N” value [12] was 1.33 ± 0.01, the Kd [13] was 30.2 ± 1.2 µM and the dH [13] was -3.43 ± 0.05 kcal/mol. For the same molecule, the “stoichiometry N” value [13] was 1.32 ± 0.01, the Kd [14] was 21.4 ± 3.2 µM and the dH [14] was -4.32 ± 0.23 kcal/mol. The “stoichiometry N” value [14] was 1.37 ± 0.04, the Kd [15] was 21 ± 1.8 µM and the dH [15] was -1.89 ± 0.04 kcal/mol. The “stoichiometry N” value [15] was 1.56 ± 0.02, the Kd [16] was 12.9 ± 1.4 µM and the dH [16] was -2.72 ± 0.06 kcal/mol. The “stoichiometry N” value [16] was 1.34 ± 0.02.
